A selection: hits, their analogues and other compounds. The true share with any hit is near 3.5%.
MrgX1 antagonist: human MrgX1 receptor antagonism, primary screen; Q96LB2; MRGX1-HEK293 calcium flux, Fluo-4, BAM8-22 antagonism; active compounds read low; B-score at 10 µM; 310,000 compounds, 1.3% hits; AID 588676;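 active = calcium-response B-score plate-corrected more than 3 library SD below zero, starting fluorescence within 5 deviations, no agonist response on first addition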;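 also: peak minus trough fluorescence over baseline after final BAM8-22 challenge near maximal dose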
Target sequence (Q96LB2 whole entry, looked up): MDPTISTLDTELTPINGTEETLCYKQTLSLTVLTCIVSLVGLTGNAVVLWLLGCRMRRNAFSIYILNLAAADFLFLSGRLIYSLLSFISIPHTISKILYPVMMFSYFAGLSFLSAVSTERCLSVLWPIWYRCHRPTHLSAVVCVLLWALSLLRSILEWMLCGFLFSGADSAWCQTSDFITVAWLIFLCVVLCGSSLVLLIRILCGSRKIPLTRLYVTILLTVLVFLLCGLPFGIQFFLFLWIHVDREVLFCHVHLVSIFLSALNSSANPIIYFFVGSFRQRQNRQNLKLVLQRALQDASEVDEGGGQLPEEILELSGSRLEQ
RGS4 block: human RGS4 inhibition; P49798; 310,000 compounds, 0.45% hits; HEK293 M3R/RGS4 inducible, Fluo-4 calcium flux; active compounds read high; triggered by carbachol at its EC20; B-score at 10 µM;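 active = B-score, a plate-corrected calcium signal, over three deviations above library mean, with baseline fluorescence within five deviations of library mean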;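 also: RGS4 expression induced by doxycycline in cells with stable M3 receptor; B-score is computed from the integrated fluorescence ratio over baseline after carbachol; higher B-score means a larger calcium signal and so more RGS4 inhibition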
Target sequence (P49798 whole entry, looked up): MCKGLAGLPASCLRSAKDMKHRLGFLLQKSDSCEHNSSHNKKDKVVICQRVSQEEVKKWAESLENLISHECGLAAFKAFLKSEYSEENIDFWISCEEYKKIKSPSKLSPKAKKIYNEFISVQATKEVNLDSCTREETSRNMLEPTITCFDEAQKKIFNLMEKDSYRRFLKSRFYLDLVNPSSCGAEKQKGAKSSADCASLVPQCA
MrgX1 allo act: human MrgX1 positive allosteric modulation, primary screen | Q96LB2 | MrgX1-HEK293, Fluo-4 calcium flux, FDSS; active compounds read high | B-score at 10 µM | 310,000 compounds, 0.63% hits | AID 588675;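 active = plate-corrected calcium response at least 3 library SD above typical, normal starting fluorescence, not activating the receptor alone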;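 also: compound read alongside a low EC10 to EC30 dose of BAM8-22 agonist; peak minus trough fluorescence over baseline measured at the second addition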
RGS4 act: RGS4 potentiation or activation | B-score at 10 µM | HEK293 M3R/inducible RGS4, carbachol calcium flux Fluo4; active compounds read low | 310,000 compounds, 0.92% hits;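 active = B-score of the integrated calcium signal more than 4 SD below the library mean, with starting fluorescence not abnormally high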;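 also: negative B-score means reduced calcium response which marks RGS4 activation or potentiation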
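Reagent: ECmax carbachol challenge; Test system: M3R-expressing HEK293 line, RGS4 induced by doxycycline; Schedule: overnight RGS4 induction, 30 min dye load 37 °C, 20 min compound RT; Detection: calcium dye Fluo4 fluorescence; Read-out: Agonist-evoked peak-minus-minimum fluorescence over baseline, integrated ratio, B score.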
MrgX1 agonist: human MrgX1 receptor agonism, primary screen; 310,000 compounds, 0.44% hits; Q96LB2; MrgX1-HEK293 cells, Fluo-4 calcium fluorescence, agonist mode; active compounds read high; B-score at 10 µM;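 active = calcium response B-score plate-corrected fluorescence ratio at least 3 library SD, with starting fluorescence B-score inside 5 SD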
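Test system: HEK293 cells stably expressing human MrgX1 receptor; Input: fifteen thousand cells per well; Dosing: compound delivered in addition one of three; Schedule: overnight seeding, then 1 h dark dye loading; Technique: Fluo-4 NW calcium fluorescence; Measure: B-scored fluorescence response ratio; Controls: positive and negative controls per plate.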
MrgX1 ag confirm: confirmation of human MrgX1 receptor agonists. shares compounds with MrgX1 agonist. MrgX1-HEK293, Fluo-4 calcium fluorescence, FDSS. activation, % at 10 µM. 600 compounds, 78% hits;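 active = calcium signal rise, corrected for plate position, at least 3 library SD high, with starting brightness within 5 such deviations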
HEK293 Ca flux: MrgX1 antagonist counter-screen hit in parental HEK293 cells. shares compounds with MrgX1 antagonist. Fluo-4 calcium fluorescence, FDSS. fluorescence ratio F(max-min)/F0 at 10 µM. 4,000 compounds, 2% hits. AID 624111;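 active = duplicate-averaged calcium fluorescence ratio at least three times the standard deviation of buffer wells, a nonspecific response in parental cells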
HEK293 Ca counter: MrgX1 allosteric activator counter-screen hit in parental HEK293 cells; AID 624114; shares compounds with MrgX1 antagonist; fluorescence ratio F(max-min)/F0 at 10 µM; parental HEK293 calcium flux, Fluo-4 fluorescence ratio; active compounds read high; 4,000 compounds, 0.4% hits;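 active = calcium fluorescence ratio, averaged over duplicates, at least 3 SD of the buffer-well ratio, meaning a nonspecific response in receptor-free cells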;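 also: untransfected parental HEK293 lacking MrgX1 used as counterscreen for MrgX1 allosteric activators; fluorescence change taken during the second addition on a kinetic imager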
HEK293 Ca cntr2: counter-screen for MrgX1 activators: effect in parental HEK293 cells. shares compounds with MrgX1 antagonist. Fluo-4 calcium fluorescence (FDSS); active compounds read high. AID 624115. 4,000 compounds, 8.7% hits. fluorescence ratio F(max-min)/F0 at 10 µM;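 active = calcium fluorescence ratio at least three times the spread of buffer wells, meaning a non-specific response in parental cells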
Starred values were filed as active, the others as inactive.

For COc1ccc(C2C=C(c3ccccc3)Nc3nnnn32)cc1 (stereo unspecified) the results were MrgX1 antagonist inactive, RGS4 block inactive, MrgX1 allo act inactive, RGS4 act inactive, MrgX1 agonist 33*, MrgX1 ag confirm inactive, HEK293 Ca flux inactive, HEK293 Ca counter inactive and HEK293 Ca cntr2 inactive.
For CC(=O)Nc1ccc(NC(=O)C(=O)c2cn(CC(=O)N3CCCC3)c3ccccc23)cc1 the results were MrgX1 antagonist inactive, RGS4 block inactive, MrgX1 allo act inactive, RGS4 act inactive and MrgX1 agonist inactive.
For Cc1cccc(C(=O)NC(=S)NNC(=O)c2ccccc2Cl)c1 the results were MrgX1 antagonist inactive, RGS4 block inactive, MrgX1 allo act inactive, RGS4 act inactive, MrgX1 agonist 105*, MrgX1 ag confirm 776%*, HEK293 Ca flux inactive, HEK293 Ca counter inactive and HEK293 Ca cntr2 149*.
`Cc1sc(NC(=O)C2CCCCC2C(=O)O)c(C(N)=O)c1-c1ccccc1` (stereo unspecified) gave MrgX1 antagonist inactive, RGS4 block inactive, MrgX1 allo act inactive, RGS4 act inactive and MrgX1 agonist inactive.
For S=C1NC2=C(CCC/C2=C\c2ccccc2)C(c2ccccc2)N1 (stereo unspecified) the results were MrgX1 antagonist inactive, RGS4 block inactive, MrgX1 allo act inactive, RGS4 act inactive and MrgX1 agonist inactive.
Screening CC(O)(C#CCN1CCCCC1)c1ccccc1 (stereo unspecified) returned MrgX1 antagonist inactive, RGS4 block inactive, MrgX1 allo act inactive, RGS4 act inactive and MrgX1 agonist inactive.
`O=C(OCCN1CCCCC1)c1ccccc1Br` gave MrgX1 antagonist inactive, RGS4 block inactive, MrgX1 allo act inactive, RGS4 act inactive and MrgX1 agonist inactive.
For CCOC(=O)N/N=C(\C)c1ccc(OC(F)F)cc1OC(F)F the results were MrgX1 antagonist inactive, RGS4 block inactive, MrgX1 allo act inactive, RGS4 act inactive and MrgX1 agonist inactive.
CCN(C(=O)c1cc2c(C)nc3ccccc3c2o1)c1cc(Cl)ccc1OC was read as MrgX1 antagonist inactive, RGS4 block inactive, MrgX1 allo act inactive, RGS4 act inactive and MrgX1 agonist inactive.
CCOC(=O)c1c(CC(C)C)csc1NC(C)=O was read as MrgX1 antagonist inactive, RGS4 block inactive, MrgX1 allo act inactive, RGS4 act inactive and MrgX1 agonist inactive.
Screening COc1c(-c2ccc(O)cc2)oc2cc(O)cc(O)c2c1=O returned MrgX1 antagonist inactive, MrgX1 allo act inactive and MrgX1 agonist inactive.
For Cc1ccc(-n2c(CCC(=O)O)ccc2-c2cccs2)cc1 the results were MrgX1 antagonist inactive, RGS4 block inactive, MrgX1 allo act inactive, RGS4 act inactive, MrgX1 agonist 33*, MrgX1 ag confirm 149%*, HEK293 Ca flux inactive, HEK293 Ca counter inactive and HEK293 Ca cntr2 inactive.
For COc1ccc(C(=O)NC(=S)NNC(=O)c2c(-c3ccccc3)noc2C)cc1OC the results were MrgX1 antagonist inactive, RGS4 block inactive, MrgX1 allo act inactive, RGS4 act inactive, MrgX1 agonist 81*, MrgX1 ag confirm 222%*, HEK293 Ca flux inactive, HEK293 Ca counter inactive and HEK293 Ca cntr2 51*.
Screening Cc1cccc2c1N(CCCOc1ccccc1)C(=O)C2=O returned MrgX1 antagonist inactive, RGS4 block inactive, MrgX1 allo act inactive, RGS4 act inactive, MrgX1 agonist 35*, MrgX1 ag confirm 251%*, HEK293 Ca flux inactive, HEK293 Ca counter inactive and HEK293 Ca cntr2 50*.
`CCOC(=O)c1c(CC(C)C)csc1NC(=O)c1ccccc1C(=O)O` gave MrgX1 antagonist inactive, RGS4 block inactive, MrgX1 allo act inactive, RGS4 act inactive, MrgX1 agonist 37*, MrgX1 ag confirm 220%*, HEK293 Ca flux inactive, HEK293 Ca counter inactive and HEK293 Ca cntr2 inactive.
`N=C(N)CCCOc1ccccc1-c1ccccc1` gave MrgX1 antagonist inactive, RGS4 block inactive, MrgX1 allo act inactive, RGS4 act inactive, MrgX1 agonist 28*, MrgX1 ag confirm 81%*, HEK293 Ca flux inactive, HEK293 Ca counter inactive and HEK293 Ca cntr2 inactive.
Screening CCc1cc(=S)n2c([nH]c3ccccc32)c1C#N returned MrgX1 antagonist inactive, RGS4 block inactive, MrgX1 allo act inactive, RGS4 act inactive, MrgX1 agonist 43*, MrgX1 ag confirm 284%*, HEK293 Ca flux inactive, HEK293 Ca counter inactive and HEK293 Ca cntr2 93*.
CCOC(=O)C1CCCN(C(=O)c2ccc(S(=O)(=O)N3CCCC3)cc2)C1 (stereo unspecified) was read as MrgX1 antagonist inactive, RGS4 block inactive, MrgX1 allo act inactive, RGS4 act inactive and MrgX1 agonist inactive.
Cc1ccc(C)c(Oc2cc(F)nc(N)n2)c1 was read as MrgX1 antagonist inactive, RGS4 block inactive, MrgX1 allo act inactive, RGS4 act inactive and MrgX1 agonist inactive.
CC(=O)[C@@]1(O)CC[C@H]2[C@@H]3CCC4=CC(=O)CC[C@]4(C)[C@H]3[C@@H](O)C[C@@]21C was read as MrgX1 antagonist inactive, RGS4 block inactive, MrgX1 allo act inactive, RGS4 act inactive, MrgX1 agonist 48*, MrgX1 ag confirm inactive, HEK293 Ca flux inactive, HEK293 Ca counter inactive and HEK293 Ca cntr2 inactive.
`CC(C)Cc1csc(NC(=O)c2ccc(Br)cc2)c1C(=O)O` gave MrgX1 antagonist inactive, RGS4 block inactive, MrgX1 allo act inactive, RGS4 act inactive, MrgX1 agonist 45*, MrgX1 ag confirm inactive, HEK293 Ca flux inactive, HEK293 Ca counter inactive and HEK293 Ca cntr2 inactive.
`CCOC(=O)c1c(NC(=O)C2=COCCO2)sc2c1CCN(C(=O)OC)C2` gave MrgX1 antagonist inactive, RGS4 block inactive, MrgX1 allo act inactive, RGS4 act inactive and MrgX1 agonist inactive.

Assay outcomes (PubChem BioAssay)
